Data: ChEMBL document CHEMBL4177701, “A novel series of enoyl reductase inhibitors targeting the ESKAPE pathogens, Staphylococcus aureus and Acinetobacter baumannii” (Bioorg Med Chem, 2018)
Converted amounts (≈) assume the structure as drawn. The source made the active and inactive calls. No cut-off for these calls is given here.

Legend:
[1] = Competitive inhibition of Acinetobacter baumannii 2208 ATCC 19606 FabI using crotonyl-CoA as substrate in presence of NADPH/NADH after 10 mins by fluorescence assay; set-up: species or system Acinetobacter baumannii ATCC 19606 = CIP 70.34 = JCM 6841
[2] = tested on: Staphylococcus aureus; assay: Antibacterial activity against Staphylococcus aureus RN4220 over-expressing FabI by microbroth dilution method; type: functional
How it was run: (§1)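 Broth microdilution MIC; reported value is mean of at least two runs, within two-fold experimental uncertainty.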

[3] = tested on: Staphylococcus aureus; assay: Antibacterial activity against methicillin-resistant Staphylococcus aureus subsp. aureus Rosenbach ATCC 43300 by microbroth dilution method; type: functional; how it was run: as §1
[4] = tested on: Acinetobacter baumannii ATCC 19606 = CIP 70.34 = JCM 6841; assay: Binding affinity to Acinetobacter baumannii 2208 ATCC 19606 FabI by SPR assay
[5] = tested on: Acinetobacter baumannii; assay: Antibacterial activity against Acinetobacter baumannii 2208 ATCC 19606 by microbroth dilution method; type: functional; details: ATCC 19606 = CIP 70.34 = JCM 6841 2208
How it was run: (§2)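 Microbroth dilution MIC; each value is the mean of at least two runs, within two-fold experimental uncertainty.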

[6] = molecular target: T1, Enoyl-[acyl-carrier-protein] reductase [NADPH] FabI (Staphylococcus aureus) (UniProt Q6GI75); assay: Binding affinity to Staphylococcus aureus subsp. aureus Rosenbach ATCC 43300 FabI by SPR assay
T1 sequence (whole entry): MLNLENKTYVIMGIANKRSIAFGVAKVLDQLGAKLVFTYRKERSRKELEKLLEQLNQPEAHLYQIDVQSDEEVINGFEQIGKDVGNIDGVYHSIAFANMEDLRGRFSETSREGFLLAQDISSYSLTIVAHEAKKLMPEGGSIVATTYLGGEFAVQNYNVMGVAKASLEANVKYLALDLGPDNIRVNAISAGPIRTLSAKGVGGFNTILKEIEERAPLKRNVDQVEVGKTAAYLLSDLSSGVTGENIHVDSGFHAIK

[7] = Inhibition of Acinetobacter baumannii 2208 ATCC 19606 FabI using crotonyl-CoA as substrate in presence of NADPH/NADH after 10 mins by fluorescence assay; set-up: species or system Acinetobacter baumannii ATCC 19606 = CIP 70.34 = JCM 6841
How it was run: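 AbFabI, 200 nM, in 50 mM MES/100 mM NaCl with 200 μM NADH, 0.1 mg/mL BSA and 0.01% triton. Reaction started with 300 μM crotonyl-CoA. NADH fluorescence read at 340/460 nm. Compounds tested at 0.4 nM–200 μM. Initial 10-min slopes were compared with a DMSO no-compound control. At least two independent experiments, each in duplicate; two-fold uncertainty.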

[8] = molecular target: T2, Enoyl-[acyl-carrier-protein] reductase [NADPH] FabI (Staphylococcus aureus, UniProt Q6GI75); assay: Competitive inhibition of Staphylococcus aureus subsp. aureus Rosenbach ATCC 43300 FabI using crotonyl-CoA as substrate in presence of NADPH/NADH after 10 mins by fluorescence assay
T2 sequence (Q6GI75 whole entry): T1 sequence (whole entry)

[9] = tested on: Escherichia coli; assay: Antibacterial activity against Escherichia coli BW25113 mutant by microbroth dilution method; type: functional; how it was run: as §1
[10] = molecular target: T2, Enoyl-[acyl-carrier-protein] reductase [NADPH] FabI; assay: Inhibition of Staphylococcus aureus subsp. aureus Rosenbach ATCC 43300 FabI using crotonyl-CoA as substrate in presence of NADPH/NADH after 10 mins by fluorescence assay
How it was run: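 SaFabI enzyme, 300 nM, in 50 mM MES/100 mM NaCl with 200 μM NADPH, 0.1 mg/mL BSA, 0.01% triton; started with 400 μM crotonyl-CoA. NADPH fluorescence at 340/460 nm. Compounds 0.4 nM–200 μM. Slopes over first 10 min compared with DMSO control for % inhibition. At least two independent experiments, each in duplicate. Two-fold experimental uncertainty.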

[11] = tested on: Staphylococcus aureus; assay: Antibacterial activity against Staphylococcus aureus Newman by microbroth dilution method; type: functional; how it was run: as §2
[12] = tested on: Acinetobacter baumannii; assay: Synergistic antibacterial activity against Acinetobacter baumannii 2208 ATCC 19606 assessed as colistin MIC by checkerboard method; type: functional; details: ATCC 19606 = CIP 70.34 = JCM 6841 2208
[13] = tested on: Acinetobacter baumannii; assay: Synergistic antibacterial activity against Acinetobacter baumannii 2208 ATCC 19606 in presence of colistin by checkerboard method; type: functional; details: ATCC 19606 = CIP 70.34 = JCM 6841 2208
[14] = tested on: Acinetobacter baumannii; assay: Synergistic antibacterial activity against Acinetobacter baumannii 2208 ATCC 19606 assessed as fractional inhibitory concentration in presence of colistin by checkerboard method; type: functional, ATCC 19606 = CIP 70.34 = JCM 6841 2208
[15] = tested on: HepG2; assay: Cytotoxicity against human HepG2 cells assessed as reduction in cell viability after 24 hrs in presence of 0.5% FBS by MTT assay; type: cell-based; details: HepG2, 24 h
How it was run: (§3)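 HepG2 cells in EMEM with either 10% FBS or 0.5% FBS plus 10% Cell-Ess serum replacement. Seeded at 25,000 cells/well and incubated overnight at 37 °C, 5% CO2. Treated 24 h at 100–3 μg/mL, with matched DMSO controls. MTT added for 2 h, formazan extracted in DMSO, absorbance read at 570 nm. Run in duplicate; IC50 taken from the viability plot against the DMSO control.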

[16] = tested on: HepG2; assay: Cytotoxicity against human HepG2 cells assessed as reduction in cell viability after 24 hrs in presence of 10% FBS by MTT assay; type: cell-based; details: HepG2, 24 h; how it was run: as §3
[17] = tested on: Staphylococcus aureus; assay: Antibacterial activity against Staphylococcus aureus RN4220 by microbroth dilution method; type: functional; how it was run: as §1
[18] = tested on: Staphylococcus aureus; assay: Selectivity ratio of MIC for Staphylococcus aureus RN4220 over-expressing FabI to MIC for Staphylococcus aureus RN4220; type: functional
[19] = tested on: Escherichia coli; assay: Antibacterial activity against Escherichia coli BW25113 harboring TolC deletion mutant by microbroth dilution method; type: functional; how it was run: as §1
[20] = tested on: Acinetobacter baumannii; assay: Synergistic antibacterial activity against MDR Acinetobacter baumannii ATCC BAA-1605 assessed as fold reduction in colistin MIC by checkerboard method; type: functional

| Structure (SMILES) | Ki [1] | MIC [2] | MIC [3] | Activity [4] | MIC [5] | Activity [6] | IC50 [7] | Ki [8] | MIC [9] | IC50 [10] | MIC [11] | MIC [12] | MIC [13] | FIC [14] | IC50 [15] | IC50 [16] | MIC [17] | Selectivity ratio [18] | MIC [19] | fold change (FC) [20] |
| --- | --- | --- | --- | --- | --- | --- | --- | --- | --- | --- | --- | --- | --- | --- | --- | --- | --- | --- | --- | --- |
| CC(C)S(=O)(=O)c1ccc(CC(=O)N2CCC(c3ccc4c(c3)OCO4)C2)cc1 (racemic) | > 50 µM | > 200 µg/mL | > 200 µg/mL | Active | > 200 µg/mL | Active | > 100 µM | > 37.1 µM | > 200 µg/mL | > 100 µM | – | – | – | – | – | – | – | – | – | – |
| O=C(Cc1c(F)cccc1F)N1CCC(c2ccccc2)C1 (racemic) | 3.5 µM | > 200 µg/mL | > 200 µg/mL | Active | > 200 µg/mL | Active | 6.9 µM | 0.7 µM | > 200 µg/mL | – | 166 µM (≈ 50 µg/mL) | 0.19 µg/mL | 25 µg/mL | 0.25 | > 200 µg/mL | 237 µg/mL | 50 µg/mL (≈ 166 µM) | – | – | – |
| CC(=O)Nc1ccc(CC(=O)N2CCC(c3nccs3)C2)cc1 (racemic) | > 50 µM | > 200 µg/mL | > 200 µg/mL | Active | > 200 µg/mL | Active | > 100 µM | > 37.1 µM | > 200 µg/mL | > 100 µM | – | – | – | – | – | – | – | – | – | – |
| O=C(Cc1c(F)cccc1Cl)N1CCC(c2ccc3c(c2)OCO3)C1 (racemic) | > 100 µM | – | > 200 µg/mL | Active | > 200 µg/mL | Active | > 200 µM | 0.7 µM | > 200 µg/mL | – | 69.1 µM (≈ 25 µg/mL) | – | – | – | – | – | 25 µg/mL (≈ 69.1 µM) | >4 | – | – |
| O=C(Cc1ccccc1F)N1CCC(c2ccccc2)C1 (racemic) | 2 µM | 200 µg/mL (≈ 706 µM) | 100 µg/mL (≈ 353 µM) | Active | > 200 µg/mL | Active | 3.9 µM | 1.9 µM | > 200 µg/mL | – | 176 µM (≈ 50 µg/mL) | 0.19 µg/mL | 25 µg/mL | 0.25 | 76 µg/mL | 160 µg/mL | 50 µg/mL (≈ 176 µM) | – | – | – |
| COc1ccccc1C1CCN(C(=O)Cc2ccc(NC(C)=O)cc2)C1 (racemic) | > 50 µM | > 200 µg/mL | > 200 µg/mL | Active | > 200 µg/mL | Active | > 100 µM | > 37.1 µM | > 200 µg/mL | > 100 µM | – | – | – | – | – | – | – | – | – | – |
| COc1ccccc1C1CCN(C(=O)Cc2c(F)cccc2F)C1 (racemic) | 1.5 µM | – | > 200 µg/mL | Active | > 200 µg/mL | Active | 3 µM | 2.1 µM | > 200 µg/mL | – | 151 µM (≈ 50 µg/mL) | 0.19 µg/mL | 50 µg/mL | 0.38 | 65 µg/mL | 279 µg/mL | – | – | – | – |
| CC(=O)Nc1ccc(CC(=O)N2CCC(c3ccccc3)C2)cc1 (racemic) | > 50 µM | > 200 µg/mL | > 200 µg/mL | Active | > 200 µg/mL | Active | > 100 µM | > 37.1 µM | – | > 100 µM | – | – | – | – | – | – | – | – | > 200 µg/mL | – |
| O=C(Cc1ccccc1Cl)N1CCC(c2ccccn2)C1 (racemic) | 15.4 µM | 200 µg/mL (≈ 665 µM) | 200 µg/mL (≈ 665 µM) | Active | > 200 µg/mL | Active | 30.7 µM | 6.8 µM | > 200 µg/mL | – | 166 µM (≈ 50 µg/mL) | 0.39 µg/mL | 50 µg/mL | 0.5 | – | – | 100 µg/mL (≈ 332 µM) | – | – | 10 |
| O=C(Cc1cccc(F)c1F)N1CCC(c2ccccc2)C1 (racemic) | 4.7 µM | 200 µg/mL (≈ 664 µM) | 100 µg/mL (≈ 332 µM) | Active | > 200 µg/mL | Active | 9.3 µM | 2.7 µM | > 200 µg/mL | – | 166 µM (≈ 50 µg/mL) | 0.19 µg/mL | 25 µg/mL | 0.25 | 68 µg/mL | 125 µg/mL | 50 µg/mL (≈ 166 µM) | – | – | – |
| COc1ccc(C2CCN(C(=O)Cc3ccc(NC(C)=O)cc3)C2)cc1 (racemic) | > 50 µM | > 200 µg/mL | > 200 µg/mL | Active | > 200 µg/mL | Active | > 100 µM | > 37.1 µM | > 200 µg/mL | > 100 µM | – | – | – | – | – | – | – | – | – | – |
| CC(=O)Nc1ccc(CC(=O)N2CCC(c3ccc4c(c3)OCO4)C2)cc1 (racemic) | > 50 µM | > 200 µg/mL | > 200 µg/mL | Active | > 200 µg/mL | Active | > 100 µM | > 37.1 µM | > 200 µg/mL | > 100 µM | – | – | – | – | – | – | – | – | – | – |
